# According to paper PMC8911105 (Journal of Pharmaceutical Investigation, 2022):
# Where two headings read alike, the source gives them in different places.
# Tests used:
# [1] = system: rat OCTN1 (rOCTN1); assay: RT-qPCR of rOCTN1 mRNA expression in organs of 1,25; assay type: in vivo; details: for Decrease in rOCTN1 mRNA expression level compared to control rats: 2.56 nmol/kg/day i.p. for four days, normalized to GAPDH
# [2] = Body weight of rats during 1,25; assay type: in vivo, rat; details: after pretreatment with 1,25(OH)2D3 2.56 nmol/kg/day for four days
# [3] = Basal level of endogenous ergothioneine in plasma, urine and tissues; assay type: in vivo, rat; details: for Decrease in Kp of basal endogenous ergothioneine after 1,25(OH)2D3 pretreatment: treated vs control
# Summary of the method: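 Rats got 1,25(OH)2D3 2.56 nmol/kg/day for four days, with no ergothioneine given. Tail-vein blood (0.3 mL) was drawn 30 min before each dose and at the same time on days 5–6. Urine was collected over 24 h from day 5 to 6, and seven tissues were taken on day 6. LC-MS/MS was run with a 2–10,000 ng/mL calibration (LLOQ 2 ng/mL). n = 5 control, 6 treated; means ± SD; unpaired two-tailed t-test.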
# [4] = humans; oral administration; ref Cheah et al. [2017]; cited from earlier work
# [5] = mice; oral administration; ref Kato et al. [2010]; cited from earlier work
# [6] = assay type: in vivo, rat
# Summary of the method: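 After four days of 1,25(OH)2D3 pretreatment, rats under ip Zoletil/Rompun (20 mg/kg) had femoral vein and artery cannulated. Aqueous ergothioneine (2 mg/mL) was given at 2 mg/kg IV. Plasma was sampled 0–1,440 min with heparinized-saline replacement. Plasma and urine were diluted 50- and 100-fold with 1% BSA for LC-MS/MS. AUC, CL, Vss and MRT came from non-compartmental analysis. Kp fold change was exogenous over basal Kp.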
# [7] = brain, 1,25(OH)2D3-treated rats
# [8] = heart, 1,25(OH)2D3-treated rats
# [9] = kidney, 1,25(OH)2D3-treated rats
# [10] = muscle, 1,25(OH)2D3-treated rats
# [11] = spleen, 1,25(OH)2D3-treated rats
# [12] = 2 mg/kg IV, 1,25(OH)2D3-treated rats
structure (smiles),measurement,setting,value
"C=C1/C(=C\C=C2/CCC[C@]3(C)[C@@H]([C@H](C)CCCC(C)(C)O)CC[C@@H]23)C[C@@H](O)C[C@@H]1O [1,25(OH)2D3, 1α,25-dihydroxyvitamin D3]",Decrease in rOCTN1 mRNA expression level compared to control rats,[1]; brain,27%
same,Decrease in rOCTN1 mRNA expression level compared to control rats,[1]; kidney,77%
same,Change in rOCTN1 mRNA levels,"[1]; other tissues, such as the liver, spleen, and heart",no significant changes
same,Weight gain compared with control rats,[2],significantly lower
"C[N+](C)(C)[C@@H](Cc1c[nH]c(=S)[nH]1)C(=O)[O-] [ergothioneine, l-ergothioneine]","Cumulative amount of ergothioneine excreted in urine for 24 h (basal, endogenous)","[3]; 1,25(OH)2D3-treated group",1880 ng
same,Basal plasma level of endogenous ergothioneine compared with control,"[3]; 1,25(OH)2D3-treated group, third day to sixth day of pretreatment",significantly increased
same,"Tissue partition coefficient (Kp), basal endogenous ergothioneine",[3]; [7],1.587 ± 0.929
same,"Tissue partition coefficient (Kp), basal endogenous ergothioneine","[3]; brain, control rats",3.585 ± 0.447
same,"Cumulative amount of ergothioneine excreted in urine for 24 h (basal, endogenous)",[3]; control group,3858 ng
same,"Tissue partition coefficient (Kp), basal endogenous ergothioneine",[3]; [8],22.25 ± 15.27
same,"Tissue partition coefficient (Kp), basal endogenous ergothioneine","[3]; heart, control rats",34.59 ± 7.01
same,"Tissue partition coefficient (Kp), basal endogenous ergothioneine",[3]; [9],20.56 ± 11.88
same,"Tissue partition coefficient (Kp), basal endogenous ergothioneine","[3]; kidney, control rats",60.85 ± 10.93
same,"Decrease in Kp of basal endogenous ergothioneine after 1,25(OH)2D3 pretreatment",[3]; kidneys,66.2%
same,"Tissue partition coefficient (Kp), basal endogenous ergothioneine","[3]; liver, 1,25(OH)2D3-treated rats (n = 6)",106.7 ± 62.3
same,"Tissue partition coefficient (Kp), basal endogenous ergothioneine","[3]; liver, control rats (n = 5)",224.4 ± 53.9
same,"Decrease in Kp of basal endogenous ergothioneine after 1,25(OH)2D3 pretreatment",[3]; liver,52.4%
same,"Tissue partition coefficient (Kp), basal endogenous ergothioneine","[3]; lung, 1,25(OH)2D3-treated rats",17.75 ± 11.47
same,"Tissue partition coefficient (Kp), basal endogenous ergothioneine","[3]; lung, control rats",30.67 ± 6.68
same,"Tissue partition coefficient (Kp), basal endogenous ergothioneine",[3]; [10],4.471 ± 3.279
same,"Tissue partition coefficient (Kp), basal endogenous ergothioneine","[3]; muscle, control rats",8.385 ± 1.141
same,"Decrease in Kp of basal endogenous ergothioneine after 1,25(OH)2D3 pretreatment",[3]; muscle,46.7%
same,"Tissue partition coefficient (Kp), basal endogenous ergothioneine",[3]; [11],15.22 ± 7.87
same,"Tissue partition coefficient (Kp), basal endogenous ergothioneine","[3]; spleen, control rats",42.50 ± 14.19
same,"Decrease in Kp of basal endogenous ergothioneine after 1,25(OH)2D3 pretreatment",[3]; spleen,64.2%
same,Urinary recovery of ergothioneine,[4],< 4%
same,Urinary recovery of ergothioneine,[5],< 4%
same,CL,[6]; [12],1.894 ± 0.733 mL/min/kg
same,MRT,[6]; [12],33.50 ± 20.07 h
same,Urinary recovery of ergothioneine within 24 h,[6]; [12],1.08%
same,Vss,[6]; [12],3.298 ± 0.959 L/kg
same,AUC∞,"[6]; 2 mg/kg IV, 1,25(OH)2D3-treated rats (n = 6)",1198 ± 457 µg·min/mL
same,CL,"[6]; 2 mg/kg IV, control rats",3.729 ± 1.734 mL/min/kg
same,MRT,"[6]; 2 mg/kg IV, control rats",27.11 ± 17.31 h
same,Urinary recovery of ergothioneine within 24 h,"[6]; 2 mg/kg IV, control rats",3.89%
same,Vss,"[6]; 2 mg/kg IV, control rats",4.82 ± 1.291 L/kg
same,AUC∞,"[6]; 2 mg/kg IV, control rats (n = 7)",647.5 ± 327.5 µg·min/mL
same,"Decrease in total clearance in 1,25(OH)2D3-treated rats","[6]; 2 mg/kg IV, treated vs control",49%
same,"Increase in AUC∞ in 1,25(OH)2D3-treated rats","[6]; 2 mg/kg IV, treated vs control",85%
same,"Tissue partition coefficient (Kp), IV exogenous ergothioneine",[6]; [7],2.909 ± 0.448
same,"Tissue partition coefficient (Kp), IV exogenous ergothioneine","[6]; brain, control rats",4.799 ± 1.199
same,"Tissue partition coefficient (Kp), IV exogenous ergothioneine",[6]; [8],39.88 ± 10.04
same,"Tissue partition coefficient (Kp), IV exogenous ergothioneine","[6]; heart, control rats",81.04 ± 37.23
same,Fold change of Kp (exogenous versus endogenous basal),"[6]; kidney, 1,25(OH)2D3-treated group",3.70 fold
same,"Tissue partition coefficient (Kp), IV exogenous ergothioneine",[6]; [9],76.12 ± 47.89
same,Fold change of Kp (exogenous versus endogenous basal),"[6]; kidney, control group",3.13 fold
same,"Tissue partition coefficient (Kp), IV exogenous ergothioneine","[6]; kidney, control rats",190.7 ± 59.4
same,"Tissue partition coefficient (Kp), IV exogenous ergothioneine","[6]; liver, 1,25(OH)2D3-treated rats (n = 6), 24 h after 2 mg/kg IV",237.3 ± 82.8
same,"Tissue partition coefficient (Kp), IV exogenous ergothioneine","[6]; liver, control rats (n = 5), 24 h after 2 mg/kg IV",407.8 ± 113.9
same,"Tissue partition coefficient (Kp), IV exogenous ergothioneine","[6]; lung, 1,25(OH)2D3-treated rats",38.61 ± 8.48
same,"Tissue partition coefficient (Kp), IV exogenous ergothioneine","[6]; lung, control rats",57.37 ± 14.60
same,"Tissue partition coefficient (Kp), IV exogenous ergothioneine",[6]; [10],10.25 ± 3.90
same,"Tissue partition coefficient (Kp), IV exogenous ergothioneine","[6]; muscle, control rats",19.43 ± 8.95
same,"Tissue partition coefficient (Kp), IV exogenous ergothioneine",[6]; [11],21.89 ± 2.34
same,"Tissue partition coefficient (Kp), IV exogenous ergothioneine","[6]; spleen, control rats",70.56 ± 17.46
